The target in series [1] is T1, Amine oxidase [flavin-containing] B (Homo sapiens, UniProt P27338).
T1 sequence (P27338 whole entry): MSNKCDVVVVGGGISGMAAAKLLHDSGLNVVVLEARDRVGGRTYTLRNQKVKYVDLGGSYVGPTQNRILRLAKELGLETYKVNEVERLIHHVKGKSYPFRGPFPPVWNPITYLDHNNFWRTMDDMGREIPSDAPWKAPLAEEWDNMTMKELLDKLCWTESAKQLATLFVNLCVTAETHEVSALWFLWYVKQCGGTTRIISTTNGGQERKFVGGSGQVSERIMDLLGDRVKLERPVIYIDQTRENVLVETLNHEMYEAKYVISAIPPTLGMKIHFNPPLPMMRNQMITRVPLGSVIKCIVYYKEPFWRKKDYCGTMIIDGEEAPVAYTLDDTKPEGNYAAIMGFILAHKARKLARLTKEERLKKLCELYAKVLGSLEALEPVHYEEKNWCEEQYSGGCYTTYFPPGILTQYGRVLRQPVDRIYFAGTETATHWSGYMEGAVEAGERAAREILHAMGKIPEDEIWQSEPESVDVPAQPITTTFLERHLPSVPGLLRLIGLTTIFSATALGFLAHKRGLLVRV
The format is cell-based, BTI-TN-5B1-4.

For a further series, the species on record is Homo sapiens. As to the kind of experiment: Selectivity for human MAOB over human MAOA. An outline of the steps:
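Selectivity index = IC50(hMAO-A)/IC50(hMAO-B), both from Amplex Red/p-tyramine fluorimetric assays on insect-cell recombinant enzymes.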

Series [2] has as its target T2, Amine oxidase [flavin-containing] A (Homo sapiens, UniProt P21397).
T2 sequence (P21397 whole entry): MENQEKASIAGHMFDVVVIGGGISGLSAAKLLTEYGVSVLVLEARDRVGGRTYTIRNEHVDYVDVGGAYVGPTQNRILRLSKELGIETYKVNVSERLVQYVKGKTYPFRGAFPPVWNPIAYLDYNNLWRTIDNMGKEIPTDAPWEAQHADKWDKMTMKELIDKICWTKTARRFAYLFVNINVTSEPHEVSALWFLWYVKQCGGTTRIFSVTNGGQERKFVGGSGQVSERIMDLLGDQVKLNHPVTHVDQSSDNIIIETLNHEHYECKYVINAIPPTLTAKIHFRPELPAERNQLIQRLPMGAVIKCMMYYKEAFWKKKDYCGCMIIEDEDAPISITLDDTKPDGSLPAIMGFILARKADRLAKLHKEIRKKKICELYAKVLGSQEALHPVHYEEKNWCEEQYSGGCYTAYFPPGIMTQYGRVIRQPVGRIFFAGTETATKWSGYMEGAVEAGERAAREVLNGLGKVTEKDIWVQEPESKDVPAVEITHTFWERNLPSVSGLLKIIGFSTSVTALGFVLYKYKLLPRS
Description: Inhibition of human recombinant MAOA expressed in BTI-TN-5B1-4 cells at 100 uM by para-tyramine oxidation assay. The note with it: for inhibition (INH): human, bti-tn-5b1-4, 100 µM; for inhibition at 100 µM: BTI-TN-5B1-4, human. The format is cell-based.

Series [3] addresses T1, Amine oxidase [flavin-containing] B. Description: Inhibition of human recombinant MAOB expressed in BTI-TN-5B1-4 cells at 100 uM by para-tyramine oxidation assay. Format: cell-based. The note with it: for inhibition at 100 µM: BTI-TN-5B1-4, human; for inhibition (INH): human, bti-tn-5b1-4, 100 µM.

Consider 41 molecules from ChEMBL document CHEMBL1159098, “A new series of flavones, thioflavones, and flavanones as selective monoamine oxidase-B inhibitors” (Bioorg Med Chem, 2010).

In series [1], `Cc1ccc(-c2cc(=O)c3ccccc3o2)cc1` registered an IC50 of 2380 nM. The Ratio IC50 in the series filed under Homo sapiens is more than 42. Also, the “inhibition (INH)” value in series [2] is “Not Active”.
The matching figures for `Cc1ccc(C2CC(=O)c3ccc(C)cc3O2)cc1` (racemic): 500 nM, more than 200 and “Not Active”.
In series [1], `Cc1ccc(-c2cc(=S)c3ccc(F)cc3o2)cc1` came in with a half-maximal inhibitory concentration (IC50) of 1610 nM. In the series listed under Homo sapiens, the Ratio IC50 was more than 62. Moreover, the inhibition at 100 µM in series [2] came to 40%.
In series [1], `O=C1CC(c2ccccc2)Oc2ccccc21` (racemic) [FLAVANONE] returned a half-maximal inhibitory concentration (IC50) of 2870 nM. In addition, the Ratio IC50 in the series listed under Homo sapiens is more than 35. In series [2], the “inhibition (INH)” value is “Not Active”.
With `COc1ccc2c(c1)OC(c1ccc(C)cc1)CC2=O` (racemic), the midpoint of inhibition in series [1], the IC50, lay at 550 nM. Moreover, the Ratio IC50 in the series listed under Homo sapiens was more than 182. Moreover, the “inhibition (INH)” value in series [2] is on record as “Not Active”.
As for `Cc1ccc(-c2cc(=O)c3ccc(F)cc3o2)cc1`, half-maximal inhibition in series [1] (IC50) required 4330 nM. Also, the Ratio IC50 in the series filed under Homo sapiens is more than 23. Moreover, the “inhibition (INH)” value in series [2] is recorded as “Not Active”.
As to `COc1ccc2c(c1)OC(c1ccc(F)cc1)CC2=O` (racemic), the IC50 in series [1] was determined as 170 nM. The Ratio IC50 in the series listed under Homo sapiens was more than 588. Further, in series [2], the “inhibition (INH)” value is “Not Active”.
The matching figures for `COc1ccc(C2CC(=O)c3ccccc3O2)cc1` (racemic): 2200 nM, more than 45 and “Not Active”.
For the molecule `COc1ccc(-c2cc(=S)c3ccc(F)cc3o2)cc1`, the inhibition at 100 µM in series [3] is 40%. Also, the “inhibition (INH)” value in series [2] is on record as “Not Active”.
For `COc1ccc2c(c1)O[C@@H](c1ccc(F)cc1)CC2=O`, the half-maximal inhibitory concentration (IC50) in series [1] was 200 nM. Besides, in the series filed under Homo sapiens, the Ratio IC50 is more than 500. In addition, in series [2], the “inhibition (INH)” value is given as “Not Active”.
In turn, `Cc1ccc(-c2cc(=S)c3ccccc3o2)cc1` came in with an IC50 in series [1] of 6690 nM. The Ratio IC50 in the series listed under Homo sapiens was more than 15. Also, in series [2], the “inhibition (INH)” value is recorded as “Not Active”.
As to `COc1ccc2c(=S)cc(-c3ccccc3)oc2c1`, the inhibition at 100 µM in series [3] amounted to 40%. Moreover, the “inhibition (INH)” value in series [2] is given as “Not Active”.
Molecule `Fc1ccc(-c2cc(=S)c3ccc(F)cc3o2)cc1` had an IC50 in series [1] of 6890 nM. Moreover, the Ratio IC50 in the series listed under Homo sapiens is more than 15. Also, the “inhibition (INH)” value in series [2] is given as “Not Active”.
`Cc1ccc([C@H]2CC(=O)c3ccc(C)cc3O2)cc1`: the concentration for half-maximal inhibition (IC50) in series [1] was 530 nM. In the series listed under Homo sapiens, the Ratio IC50 is more than 189. In series [2], the “inhibition (INH)” value is on record as “Not Active”.
The like results for `COc1ccc2c(c1)OC(c1ccccc1)CC2=O` (racemic) were, in that order, 1470 nM, more than 68 and “Not Active”.
In the case of `O=c1cc(-c2ccccc2)oc2cc(F)ccc12` [7-FLUOROFLAVONE], in series [1], the IC50 was determined as 12900 nM. For the same molecule, the Ratio IC50 in the series listed under Homo sapiens is more than 7.7. The inhibition at 100 µM in series [2] was 40%.
Take `COc1ccc2c(=S)cc(-c3ccc(F)cc3)oc2c1`: the inhibition at 100 µM in series [3] amounted to 40%. Moreover, the “inhibition (INH)” value in series [2] is on record as “Not Active”.
The molecule `COc1ccc2c(=O)cc(-c3ccc(F)cc3)oc2c1` had an IC50 in series [1] of 5140 nM. In addition, in the series listed under Homo sapiens, the Ratio IC50 was more than 19. For the same molecule, the “inhibition (INH)” value in series [2] was “Not Active”.
`COc1ccc2c(=S)cc(-c3ccc(C)cc3)oc2c1` had a 50% inhibitory concentration (IC50) in series [1] of 7610 nM. Further, the Ratio IC50 in the series listed under Homo sapiens was more than 13. In addition, the inhibition at 100 µM in series [2] came to 40%.
Consider `Fc1ccc2c(=S)cc(-c3ccccc3)oc2c1`, for which the inhibition at 100 µM in series [3] and in series [2] was 40% throughout.
Regarding `COc1ccc(C2CC(=O)c3ccc(F)cc3O2)cc1` (racemic), in series [1], the IC50 was 170 nM. In addition, the Ratio IC50 in the series listed under Homo sapiens was more than 588. The “inhibition (INH)” value in series [2] was “Not Active”.
The matching figures for `COc1ccc(-c2cc(=S)c3ccc(OC)cc3o2)cc1`: 3340 nM, more than 30 and “Not Active”.
As for `Fc1ccc(-c2cc(=S)c3ccccc3o2)cc1`, the “inhibition (INH)” value in series [3] and in series [2] was “Not Active” each time.
The molecule `Cc1ccc(C2CC(=O)c3ccc(F)cc3O2)cc1` (racemic) gave a half-inhibitory concentration (IC50) in series [1] of 160 nM. Besides, in the series listed under Homo sapiens, the Ratio IC50 was more than 625. In addition, the “inhibition (INH)” value in series [2] is reported as “Not Active”.
Regarding `O=c1cc(-c2ccccc2)oc2ccccc12` [FLAVONE], in series [3], the “inhibition (INH)” value is recorded as “Not Active”. Moreover, the inhibition at 100 µM in series [2] was found to be 40%.
In the case of `COc1ccc2c(c1)O[C@H](c1ccc(F)cc1)CC2=O`, in series [1], 160 nM corresponded to half-maximal inhibition (IC50). Besides, in the series listed under Homo sapiens, the Ratio IC50 is more than 625. In addition, in series [2], the “inhibition (INH)” value was “Not Active”.
For the molecule `Cc1ccc2c(c1)OC(c1ccccc1)CC2=O` (racemic), the IC50 in series [1] amounted to 3620 nM. Further, in the series listed under Homo sapiens, the Ratio IC50 was more than 28. The “inhibition (INH)” value in series [2] was “Not Active”.
For `O=C1CC(c2ccc(F)cc2)Oc2ccccc21` (racemic), in series [1], the IC50 is 4410 nM. For the same molecule, the Ratio IC50 in the series listed under Homo sapiens was more than 23. Also, the “inhibition (INH)” value in series [2] is recorded as “Not Active”.
The molecule `COc1ccc(C2CC(=O)c3ccc(C)cc3O2)cc1` (racemic) showed a half-inhibitory concentration (IC50) in series [1] of 3350 nM. Also, the Ratio IC50 in the series listed under Homo sapiens is more than 30. Further, the “inhibition (INH)” value in series [2] is listed as “Not Active”.
The matching figures for `O=C1CC(c2ccccc2)Oc2cc(F)ccc21` (racemic): 3770 nM, more than 27 and “Not Active”.
The like results for `Cc1ccc(-c2cc(=S)c3ccc(C)cc3o2)cc1` were, in that order, 6720 nM, more than 15 and “Not Active”.
The like results for `Cc1ccc(C2CC(=O)c3ccccc3O2)cc1` (racemic) were, in that order, 2070 nM, more than 48 and “Not Active”.
`COc1ccc(-c2cc(=O)c3ccc(OC)cc3o2)cc1` [4,7-DIMETHOXYFLAVONE] registered an IC50 in series [1] of 49700 nM. For the same molecule, the Ratio IC50 in the series filed under Homo sapiens is more than 2. Further, the “inhibition (INH)” value in series [2] is recorded as “Not Active”.
The matching figures for `O=C1CC(c2ccc(F)cc2)Oc2cc(F)ccc21` (racemic): 670 nM, more than 149 and “Not Active”.
On to `COc1ccc(-c2cc(=O)c3ccccc3o2)cc1` [4'-METHOXYFLAVONE], for which, in series [1], inhibition was half-maximal at 27900 nM (IC50). Further, the Ratio IC50 in the series listed under Homo sapiens was more than 3.6. Besides, the inhibition at 100 µM in series [2] came out at 40%.
The matching figures for `COc1ccc(-c2cc(=O)c3ccc(F)cc3o2)cc1`: 1340 nM, more than 75 and 40%.
`O=c1cc(-c2ccc(F)cc2)oc2cc(F)ccc12`: the “inhibition (INH)” value in series [2] is given as “Not Active”.
The molecule `COc1ccc(-c2cc(=S)c3ccccc3o2)cc1` returned an IC50 in series [1] of 480 nM. Besides, the Ratio IC50 in the series listed under Homo sapiens was more than 208. Moreover, the inhibition at 100 µM in series [2] was found to be 40%.
In the case of `COc1ccc(C2CC(=O)c3ccc(OC)cc3O2)cc1` (racemic) [LIQUIRITIGENIN DIMETHYL ETHER], the midpoint of inhibition in series [1], the IC50, lay at 7180 nM. Further, the Ratio IC50 in the series listed under Homo sapiens was more than 14. The “inhibition (INH)” value in series [2] is reported as “Not Active”.
The matching figures for `COc1ccc2c(=O)cc(-c3ccc(C)cc3)oc2c1`: 11300 nM, more than 8.8 and “Not Active”.
The matching figures for `Cc1ccc([C@@H]2CC(=O)c3ccc(C)cc3O2)cc1`: 590 nM, more than 169 and “Not Active”.
